Active and inactive are the calls of the source. No cut-off for these calls is given here.
Tests used:
Assay type in all cases: cell-based
[1] = molecular target: T1, Aurora kinase A (Homo sapiens) (UniProt O14965); assay: Induction of aurora A degradation in human CHLA20 cells at 10 to 160 nM after 16 hrs by immunoblot method
T1 sequence (whole entry): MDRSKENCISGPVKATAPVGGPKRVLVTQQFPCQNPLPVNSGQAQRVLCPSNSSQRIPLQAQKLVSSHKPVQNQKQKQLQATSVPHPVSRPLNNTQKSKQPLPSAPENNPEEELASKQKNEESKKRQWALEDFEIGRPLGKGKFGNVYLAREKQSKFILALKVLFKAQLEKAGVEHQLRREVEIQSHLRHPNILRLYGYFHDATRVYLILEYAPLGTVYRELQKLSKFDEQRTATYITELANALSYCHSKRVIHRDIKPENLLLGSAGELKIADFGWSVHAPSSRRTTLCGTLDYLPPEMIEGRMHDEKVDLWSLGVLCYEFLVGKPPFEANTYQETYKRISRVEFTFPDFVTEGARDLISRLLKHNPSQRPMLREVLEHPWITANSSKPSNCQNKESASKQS
Procedure, shortened: (§1)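 Kelly and CHLA20 neuroblastoma cells were treated with dose titrations for 16 h, then Aurora A was detected by immunoblot. CHLA20 cells were always co-treated with 125 nM tariquidar, an ABCB1 inhibitor.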

[2] = molecular target: T2, ALK tyrosine kinase receptor (Homo sapiens, UniProt Q9UM73); assay: Induction of ALK degradation in human CHLA20 cells at 100 nM after 16 hrs in presence of ABCB1 shRNA by immunoblot method
[3] = molecular target: Tyrosine-protein kinase Fer (Homo sapiens) (UniProt P16591); assay: Induction of FER degradation in human Kelly cells at 100 nM measured over 2 to 16 hrs by immunoblot method
[4] = molecular target: T1, Aurora kinase A (Homo sapiens); assay: Induction of aurora A degradation in human NCI-H3122 cells at 0.01 to 1 uM after 16 hrs by immunoblot method
Procedure, shortened: (§2)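 H3122 (EML4-ALK NSCLC) and Karpas 299 (NPM-ALK ALCL) cells were exposed to dose titrations for 16 h. ALK and Aurora A levels were then assessed by immunoblot.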

[5] = molecular target: T1, Aurora kinase A (Homo sapiens); assay: Induction of aurora A degradation in human CHLA20 cells at 100 nM after 16 hrs in presence of proteasome inhibitor carfilzomib and ABCB1 inhibitor tariquidar by immunoblot method
Procedure, shortened: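 Cells were pre-treated for 2 h with DMSO, carfilzomib, MLN4924 or pomalidomide, then treated with compound for 16 h, with immunoblot read-out. CHLA20 cells also received 125 nM tariquidar throughout.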

[6] = molecular target: T1, Aurora kinase A (Homo sapiens); assay: Induction of aurora A degradation in human KARPAS299 cells at 0.01 to 1 uM after 16 hrs by immunoblot method; procedure, shortened: as §2
[7] = molecular target: T1, Aurora kinase A (Homo sapiens); assay: Induction of aurora A degradation in human Kelly cells at 10 to 160 nM after 16 hrs by immunoblot method; procedure, shortened: as §1
[8] = molecular target: Signal transducer and activator of transcription 3 (Homo sapiens) (UniProt P40763); assay: Inhibition of STAT3 phosphorylation at Y705 in human Kelly cells at 250 nM after 6 to 48 hrs by immunoblot method
[9] = molecular target: Signal transducer and activator of transcription 3 (Homo sapiens) (UniProt P40763); assay: Inhibition of STAT3 phosphorylation at Y705 in human CHLA20 cells at 250 nM after 6 to 48 hrs in presence of ABCB1 inhibitor tariquidar by immunoblot method
[10] = molecular target: T2, ALK tyrosine kinase receptor; assay: Induction of ALK degradation in human Kelly cells assessed as decrease in ALK phosphorylation at Y1507 at 250 nM after 6 to 48 hrs by immunoblot method
[11] = molecular target: T2, ALK tyrosine kinase receptor; assay: Induction of ALK degradation in human CHLA20 cells assessed as decrease in ALK phosphorylation at Y1507 at 250 nM after 6 to 48 hrs in presence of ABCB1 inhibitor tariquidar by immunoblot method

T2 sequence (Q9UM73 19-1620 limits assumed): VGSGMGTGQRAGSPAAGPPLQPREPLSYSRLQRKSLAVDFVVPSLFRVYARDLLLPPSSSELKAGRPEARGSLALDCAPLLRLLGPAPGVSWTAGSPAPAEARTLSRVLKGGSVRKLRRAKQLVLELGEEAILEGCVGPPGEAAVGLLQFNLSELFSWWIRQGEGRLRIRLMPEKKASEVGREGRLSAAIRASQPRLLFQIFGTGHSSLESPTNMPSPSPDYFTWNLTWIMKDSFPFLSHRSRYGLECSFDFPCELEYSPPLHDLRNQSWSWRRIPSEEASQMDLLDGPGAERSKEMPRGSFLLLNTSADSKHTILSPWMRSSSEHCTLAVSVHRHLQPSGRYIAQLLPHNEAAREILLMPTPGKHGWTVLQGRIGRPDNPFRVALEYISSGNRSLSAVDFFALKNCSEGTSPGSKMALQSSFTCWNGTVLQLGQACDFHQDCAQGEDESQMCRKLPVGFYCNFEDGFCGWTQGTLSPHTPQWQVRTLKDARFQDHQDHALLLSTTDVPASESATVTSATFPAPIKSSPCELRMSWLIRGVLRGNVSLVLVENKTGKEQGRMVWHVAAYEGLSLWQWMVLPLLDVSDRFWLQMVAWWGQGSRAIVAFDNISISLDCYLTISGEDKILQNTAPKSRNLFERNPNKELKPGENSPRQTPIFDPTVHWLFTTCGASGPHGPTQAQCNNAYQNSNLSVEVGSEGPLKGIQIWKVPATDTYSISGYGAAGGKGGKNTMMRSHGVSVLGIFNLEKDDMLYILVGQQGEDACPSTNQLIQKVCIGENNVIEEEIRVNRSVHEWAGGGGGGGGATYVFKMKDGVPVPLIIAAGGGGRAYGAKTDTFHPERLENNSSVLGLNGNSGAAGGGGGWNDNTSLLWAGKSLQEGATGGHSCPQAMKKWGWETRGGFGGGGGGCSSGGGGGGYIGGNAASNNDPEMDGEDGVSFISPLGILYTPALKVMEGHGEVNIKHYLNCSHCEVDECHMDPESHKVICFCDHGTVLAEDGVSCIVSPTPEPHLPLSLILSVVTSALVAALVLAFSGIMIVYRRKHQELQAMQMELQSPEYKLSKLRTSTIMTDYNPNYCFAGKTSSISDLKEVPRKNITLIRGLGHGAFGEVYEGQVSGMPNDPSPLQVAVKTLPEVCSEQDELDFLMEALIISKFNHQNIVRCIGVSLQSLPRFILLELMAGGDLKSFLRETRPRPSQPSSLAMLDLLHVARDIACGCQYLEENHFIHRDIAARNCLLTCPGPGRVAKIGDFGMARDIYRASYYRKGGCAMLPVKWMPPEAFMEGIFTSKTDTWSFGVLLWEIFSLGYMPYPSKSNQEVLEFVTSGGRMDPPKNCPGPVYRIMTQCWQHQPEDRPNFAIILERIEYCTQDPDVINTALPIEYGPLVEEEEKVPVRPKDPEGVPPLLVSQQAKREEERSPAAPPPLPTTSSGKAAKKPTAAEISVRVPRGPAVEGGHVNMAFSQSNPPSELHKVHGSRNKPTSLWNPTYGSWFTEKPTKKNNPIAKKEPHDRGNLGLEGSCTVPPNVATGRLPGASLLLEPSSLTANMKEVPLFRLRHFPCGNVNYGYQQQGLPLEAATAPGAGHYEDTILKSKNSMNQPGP
Chain of Signal transducer and activator of transcription 3 (Homo sapiens) (P40763 whole entry): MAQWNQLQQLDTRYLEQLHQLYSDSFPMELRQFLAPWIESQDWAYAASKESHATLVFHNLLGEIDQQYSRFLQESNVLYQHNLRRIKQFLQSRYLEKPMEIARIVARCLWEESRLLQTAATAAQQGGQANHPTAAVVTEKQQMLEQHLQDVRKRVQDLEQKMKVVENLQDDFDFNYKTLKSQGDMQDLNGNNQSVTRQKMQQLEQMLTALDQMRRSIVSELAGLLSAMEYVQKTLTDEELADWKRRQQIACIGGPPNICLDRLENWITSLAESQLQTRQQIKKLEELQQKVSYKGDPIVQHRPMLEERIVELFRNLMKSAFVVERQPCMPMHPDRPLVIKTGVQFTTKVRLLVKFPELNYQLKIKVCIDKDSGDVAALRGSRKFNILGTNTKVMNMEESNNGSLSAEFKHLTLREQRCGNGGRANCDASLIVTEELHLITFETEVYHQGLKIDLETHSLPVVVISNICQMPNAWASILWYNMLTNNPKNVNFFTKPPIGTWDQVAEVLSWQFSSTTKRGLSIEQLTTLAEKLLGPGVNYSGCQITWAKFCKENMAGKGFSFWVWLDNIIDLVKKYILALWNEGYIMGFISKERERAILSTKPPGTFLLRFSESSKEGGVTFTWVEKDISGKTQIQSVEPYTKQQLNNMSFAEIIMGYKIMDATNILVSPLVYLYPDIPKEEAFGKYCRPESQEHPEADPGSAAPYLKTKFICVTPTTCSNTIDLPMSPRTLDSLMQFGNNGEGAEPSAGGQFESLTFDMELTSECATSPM
Chain of Tyrosine-protein kinase Fer (Homo sapiens) (P16591 whole entry, looked up): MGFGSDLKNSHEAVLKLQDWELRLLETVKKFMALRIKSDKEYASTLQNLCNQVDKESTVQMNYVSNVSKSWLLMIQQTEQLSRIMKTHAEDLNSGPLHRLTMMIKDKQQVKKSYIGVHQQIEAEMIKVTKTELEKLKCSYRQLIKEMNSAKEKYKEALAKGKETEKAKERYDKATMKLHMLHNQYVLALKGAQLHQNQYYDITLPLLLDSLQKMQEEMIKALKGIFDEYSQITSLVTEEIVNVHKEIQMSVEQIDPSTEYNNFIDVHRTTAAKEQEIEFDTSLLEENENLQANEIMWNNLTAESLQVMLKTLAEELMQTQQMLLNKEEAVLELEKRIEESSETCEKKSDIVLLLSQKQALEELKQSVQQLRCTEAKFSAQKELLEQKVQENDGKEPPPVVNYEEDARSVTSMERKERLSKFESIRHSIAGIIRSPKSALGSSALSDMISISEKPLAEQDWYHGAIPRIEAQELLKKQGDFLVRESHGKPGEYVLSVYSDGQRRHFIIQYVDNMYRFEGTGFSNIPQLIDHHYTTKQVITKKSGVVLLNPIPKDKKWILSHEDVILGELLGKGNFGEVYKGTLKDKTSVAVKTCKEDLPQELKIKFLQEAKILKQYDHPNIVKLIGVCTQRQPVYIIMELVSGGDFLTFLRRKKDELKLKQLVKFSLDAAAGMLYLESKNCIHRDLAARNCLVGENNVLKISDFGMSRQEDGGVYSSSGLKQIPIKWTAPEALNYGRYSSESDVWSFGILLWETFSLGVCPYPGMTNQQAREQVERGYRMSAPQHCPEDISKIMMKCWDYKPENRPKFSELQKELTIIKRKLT

Activity [1] | Activity [2] | Activity [3] | Activity [4] | Activity [5] | Activity [6] | Activity [7] | inhibition [8] | inhibition [9] | Activity [10] | Activity [11] | SMILES
Active | Active | Active | Active | inactive | Active | Active |  |  |  |  | COc1cc(N2CCN(CCOCCOCCNC(=O)CNc3cccc4c3C(=O)N(C3CCC(=O)NC3=O)C4=O)CC2)ccc1Nc1ncc(Cl)c(Nc2ccccc2S(=O)(=O)C(C)C)n1 (centres undefined)
 | Active | Active |  | inactive |  |  | Active | Active | Active | Active | Cc1cc(Nc2ncc(Cl)c(Nc3ccccc3S(=O)(=O)C(C)C)n2)c(OC(C)C)cc1C1CCN(CCOCCOCCNC(=O)CNc2cccc3c2C(=O)N(C2CCC(=O)NC2=O)C3=O)CC1 (centres undefined)
